Test results from ChEMBL document CHEMBL3525999, “In vivo biliary clearance should be predicted by intrinsic biliary clearance in sandwich-cultured hepatocytes” (Drug Metab Dispos, 2012).

Experiments:
[1] = In vivo apparent biliary clearance in iv dosed Sprague-Dawley rat by LC-MS/MS analysis; assay type: ADME, organism-based, Bile
[2] = tested on: Hepatocyte; assay: Drug uptake in sandwich cultured Sprague-Dawley rat hepatocytes by LC-MS/MS analysis; assay type: ADME, cell-based
Method in brief: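 Hepatocytes came from male Sprague-Dawley rats by two-step collagenase perfusion (viability >90%). They were seeded at 5 × 10^5 cells/well on collagen, overlaid with Matrigel 0.25 mg/mL on day 2, and cultured 72 h. Cells were preincubated 10 min at 37°C in HBSS or Ca2+/Mg2+-free HBSS with 1 mmol/L EGTA. Substrate (0.5 or 1 μmol/L) was incubated 15 min. Cells were then rinsed ice-cold, lysed in Triton X-100, and analyzed by LC-MS/MS, normalized to BCA protein. n = 3.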

[3] = Unbound fraction in Sprague-Dawley rat plasma at 100 uM by equilibrium dialysis method
[4] = In vivo intrinsic biliary clearance in iv dosed Sprague-Dawley rat by LC-MS/MS analysis; assay type: ADME, organism-based, Bile
[5] = Drug uptake in iv dosed Sprague-Dawley rat liver after 5 hrs by LC-MS/MS analysis; assay type: ADME, organism-based; settings: read-out: Drug uptake
Method in brief: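 Rats (9 weeks old) were anesthetized with isoflurane, and the femoral vein and common bile duct were cannulated; animals were held in Bollman cages. Compound (1 mg/mL in saline, or in saline:dimethylacetamide 1:1) was infused IV at 0.2 mL/h to reach steady-state plasma levels. Livers were taken 5 h after infusion start, extracted with acetonitrile containing internal standard, and analyzed by LC-MS/MS. n = 5.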

[6] = Biliary excretion in Eisai hyperbilirubinemic mutant rat at 20 mg/kg, iv administered as single dose by HPLC analysis; assay type: ADME, organism-based; design: dose 20 mg/kg, route intravenous; settings: bile, read-out: Drug excretion
[7] = Total clearance in Eisai hyperbilirubinemic mutant rat at 20 mg/kg, iv administered as single dose by HPLC analysis; assay type: ADME, organism-based; design: dose 20 mg/kg, route intravenous; settings: in vivo
[8] = Total clearance in rat; assay type: ADME, organism-based; settings: in vivo
[9] = Biliary excretion in rat; assay type: ADME; settings: bile, read-out: Drug excretion

Row | CL(app) [1] | Drug uptake [2] | fraction unbound at 100 µM [3] | CL [4] | concentration at 5 h [5] | dose excreted [6] | clearance [7] | clearance [8] | dose excreted [9] | Structure (SMILES)
1 | 3.5 mL/min/kg | 17.5 µmol/L | 0.003 | 1.18 mL/min/kg | 17.4 µM |  |  |  |  | CCCCC(=O)N(Cc1ccc(-c2ccccc2-c2nnn[nH]2)cc1)[C@H](C(=O)O)C(C)C
2 | 2.8 mL/min/kg | 26 µmol/L | 0.01 | 1.11 mL/min/kg | 19.1 µM |  |  |  |  | CCCc1nc(C(C)(C)O)c(C(=O)O)n1Cc1ccc(-c2ccccc2-c2nnn[nH]2)cc1 [OLMESARTAN]

Second part, the compound before the results:

Row | Structure (SMILES) | CL(app) [1] | Drug uptake [2] | fraction unbound at 100 µM [3] | CL [4] | concentration at 5 h [5] | dose excreted [6] | clearance [7] | clearance [8] | dose excreted [9]
3 | CO[C@@]1(NC(=O)CSCC#N)C(=O)N2C(C(=O)O)=C(CSc3nnnn3C)CS[C@@H]21 [CEFMETAZOLE] | 6.22 mL/min/kg | 11.4 µmol/L | 0.738 | 3.57 mL/min/kg | 5.1 µM |  |  |  | 
4 | CCN1CCN(C(=O)N[C@@H](C(=O)N[C@@H]2C(=O)N3C(C(=O)O)=C(CSc4nnnn4C)CS[C@H]23)c2ccc(O)cc2)C(=O)C1=O [CEFOPERAZONE] |  | 2.6 µmol/L |  |  | 2.5 µM |  |  |  | 
5 | Cc1cc(O)c(C(=O)N[C@@H](C(=O)N[C@@H]2C(=O)N3C(C(=O)O)=C(CSc4nnnn4C)CS[C@H]23)c2ccc(O)cc2)cn1 [CEFPIRAMIDE] | 4.72 mL/min/kg | 1 µmol/L | 0.158 | 3.357 mL/min/kg | 2.6 µM | 57.8% | 8.15 mL/min/kg |  | 
6 | CC[C@H](C)C(=O)O[C@H]1C[C@H](O)C=C2C=C[C@H](C)[C@H](CC[C@@H](O)C[C@@H](O)CC(=O)O)[C@H]21 [PRAVASTATIN] | 27.4 mL/min/kg | 1.9 µmol/L | 0.705 | 6.723 mL/min/kg | 1.9 µM |  |  |  | 
7 | CC(C)c1nc(N(C)S(C)(=O)=O)nc(-c2ccc(F)cc2)c1/C=C/[C@@H](O)C[C@@H](O)CC(=O)O [ROSUVASTATIN] | 24.17 mL/min/kg | 11.8 µmol/L | 0.035 | 2.505 mL/min/kg | 7.1 µM |  |  |  | 
8 | CC[C@@]1(O)C(=O)OCc2c1cc1n(c2=O)Cc2cc3c(CN(C)C)c(O)ccc3nc2-1 [TOPOTECAN] | 5.3 mL/min/kg | 3.3 µmol/L | 0.747 | 0.458 mL/min/kg | 6.9 µM |  |  | 40.1 mL/min/kg | 13.2%
